# Source: PubChem BioAssay
# In the library only some 6.4% were active in any assay of this set; here they are far more common.
# H69AR growth 86K: blocks growth of human H69AR lung tumor cells | H69AR lung tumor viability, ATP luminescence, 72 h; active compounds read low | viability, % at 10 µM | 85,000 tested, 6% active | AID 598;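 active = viability at or below 40%; inactive = viability above 40%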;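 also: multidrug resistant small cell line overexpressing MRP-1 efflux transporter; 100% = mean luminescence of untreated control wells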
# HUVEC prolif 384: blocks proliferation of human endothelial cells; HUVEC proliferation, CellTiter-Glo luminescence, 72 h; active compounds read low; viability, % at 10 µM (by protocol); 86,000 tested, 1.1% active;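 active = viability at or below 30%; inactive = viability above 30%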;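 also: 100% = median luminescence of DMSO-only cell control wells on each plate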
# Lung fibro prol: blocks proliferation of human lung fibroblasts | 85,000 tested, 1.1% active | viability, % at 10 µM | LL 47 human lung fibroblast viability, ATP luminescence; active compounds read low | AID 719;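 active = viability at or below 50% in the single dose screen; inactive = viability above 50%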;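 also: compound exposure lasted 72 h before the ATP readout; 100% = median luminescence of untreated cell-only wells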
#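 Material: human lung fibroblast line LL 47, low passage; Evaluation: viability percentage against median untreated-cell control; Buffer or medium: 15% FBS in IMEM; Incubation: 72 h compound exposure at 37 °C after overnight plating; Dosing: 0.1% DMSO in all compound wells; Measured by: CellTiter-Glo luminescence.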
# Jurkat viability: cytotoxic compounds reducing Jurkat cell viability; AID 463; Jurkat E6.1 viability, ATP luminescence, 48 h; inhibition, % at 4 µM; 56,000 tested, 1.2% active;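 active = inhibition above the mean inhibition of all tested compounds plus 3 SD, cut at about 28% in these data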
# Starred values were filed as active, the others as inactive; · = no result given.
SMILES,H69AR growth 86K,HUVEC prolif 384,Lung fibro prol,Jurkat viability
Cc1ccc(-c2nc(N/N=C/c3cccnc3)c3ccccc3n2)cc1,25.6*,57.3,50.4,·
FC(F)Sc1ccc(NC(=S)NCC2CCCCC2)cc1,5.1*,43.3,83.2,·
Cc1cccc(Nc2nc(-c3cccs3)cs2)n1,61.8,80.2,89.0,·
CCOC(=O)C1=C(C)NC(C)=C(C(=O)OC)C1c1cccc([N+](=O)[O-])c1 (configuration not stated),92.4,78.0,95.4,·
Cc1ccc2[nH]c(C)c(/C=N/Nc3nc4ccccc4s3)c2c1,4.6*,41.9,63.4,·
CCOc1ccc(Cn2c(C)nc([N+](=O)[O-])c2SCC(O)CCl)cc1[N+](=O)[O-] (configuration not stated),71.7,90.9,82.1,·
CSc1ccc(C2C(C#N)=C(N)Oc3cc4c(cc32)OCO4)cc1 (configuration not stated),18.3*,58.6,63.2,-3.4
Cc1ccc(-n2c(C)nn(-c3ncc(C(F)(F)F)cc3Cl)c2=O)cc1,91.8,106.5,98.9,·
Cc1cc2oc3c(c(=O)c2cc1C)C(c1cccc(Br)c1)N(Cc1ccco1)C3=O (configuration not stated),4.5*,39.8,54.2,6.0
COc1cccc(NC(=O)c2ccc(CN3CCOCC3)cc2)c1,86.8,98.6,101.0,11.3
Cc1cc(C)cc(Nc2ncc3c(n2)CCCC3=O)c1,85.2,96.7,104.8,0.4
C#CCSc1nc(-c2cccs2)ccc1C#N,43.0,56.8,82.1,15.5
CCCc1cc(C(=O)Nc2ccc(C)cc2)no1,108.0,104.6,90.8,-4.2
CSc1cccc(NC(=O)c2ccc(Cl)nc2)c1,79.3,76.0,96.2,·
CN1CCN(C(=O)CSc2nc(-c3cccs3)cc(-c3cccs3)c2C#N)CC1,5.4*,2.0*,53.0,11.3
O=C(c1cc(-c2cccnc2)nc2ccc(Br)cc12)N1CCN(c2ncccn2)CC1,5.3*,51.0,80.1,-2.7
O=C(c1ccco1)N1CCN(c2ncnc3c2cnn3-c2ccccc2)CC1,76.3,97.7,98.9,5.9
CCCCNC(=O)c1sc2nc(C)cc(COC)c2c1-n1cccc1,35.2*,98.5,100.7,4.2
c1cc2c(cc1C1CCCCC1)c1c3n2CCN=C3CCC1,0.2*,2.1*,66.5,·
COc1cccc(C(=O)Nc2cccc(-c3nnc(-c4ccco4)o3)c2)c1,38.0*,44.8,97.4,·
CC(C)OCCCNC(=O)c1ccncc1,93.0,100.5,100.3,12.5
O=C(COc1cccc(Cl)c1)Nc1nc(-c2ccc(S(=O)(=O)N3CCOCC3)cc2)cs1,72.9,87.5,97.5,·
COCCn1c(SCC(=O)Nc2ccc(S(=O)(=O)N(C)C)cc2)nc2ccccc21,34.8*,102.0,97.4,·
CCC(CC)C(=O)N=C1SC2CS(=O)(=O)CC2N1CCc1ccc(OC)cc1 (configuration not stated),87.1,74.3,96.3,·
Cc1ccc(C2c3c(-c4ccccc4O)n[nH]c3C(=O)N2Cc2ccncc2)cc1 (configuration not stated),7.6*,48.7,57.0,86.5*
SMILES,H69AR growth 86K,HUVEC prolif 384,Lung fibro prol,Jurkat viability
CCCn1cnc2c(c1=O)c1nc3ccccc3nc1n2Cc1ccccc1OC,·,·,·,5.2
CCOC(=O)c1c(NC(=O)CSc2nnnn2CC)sc(C)c1C,30.6*,101.9,84.1,-0.7
COc1ccc2nc(SCC(=O)Nc3ccccc3C)[nH]c2c1,69.3,110.0,103.0,·
Fc1ccc(CNc2nc3ccccc3n3cnnc23)cc1,75.2,96.3,102.0,·
CCOC(=O)C(C)Sc1nc2c(cnn2-c2ccc(C)cc2)c(=O)[nH]1 (configuration not stated),19.5*,58.0,89.7,49.8*
COc1ccc(S(=O)(=O)Nc2cc(C(C)C)c(O)cc2C)cc1,101.0,104.4,99.0,-3.2
Cc1cc(C)c2c(n1)sc1c(N3CCOCC3)ncnc12,77.6,21.6*,83.3,-1.7
Cc1c(Cl)cccc1-n1c(SCC(=O)NCc2ccccc2Cl)nnc1-c1ccncc1,21.4*,86.5,94.0,·
COc1ccc(/C=N/n2cc(-c3ccccc3)nc2N)cc1,18.2*,58.5,82.3,-2.1
CC1=NC(C)Cc2ccccc21 (configuration not stated),90.3,93.2,92.2,-4.0
CS(=O)(=O)Nc1cccc2cccnc12,65.0,89.9,90.0,-2.9
COCCN1C(=O)c2ccccc2C(C(=O)Nc2ccc3c(c2)OCCO3)C1c1ccc(F)cc1 (configuration not stated),95.2,92.8,88.7,·
Clc1ccc(-n2ncc3c(NCc4cccs4)ncnc32)cc1,40.9,87.3,34.0*,·
Cc1cccc(-n2ncc3c(NCc4ccco4)ncnc32)c1,26.3*,73.4,89.0,·
O=C(NCc1cccs1)c1csc2ccccc12,102.0,95.9,98.8,-6.7
O=S1(=O)N=C(Nc2ccc(O)c(CN3CCCCC3)c2)c2ccccc21,32.9*,99.8,·,0.6
CC1=CC(C)(C)N(S(=O)(=O)c2ccc(C)cc2)c2ccccc21,28.2*,63.4,51.5,·
COc1ccc(-c2nn(-c3ccccc3)cc2C(=O)O)cc1OC,95.7,104.1,107.9,·
Oc1ccccc1-c1cc(-c2ccco2)[nH]n1,69.9,97.0,79.6,·
CCN(CC)c1ccc2cc(-c3nc4ccccc4n3C)c(=O)oc2c1,20.3*,20.8*,50.7,98.8*
CCOC(=O)C1CCN(C(=O)C2CCN(S(=O)(=O)c3cccc4cccnc34)CC2)CC1,92.6,97.6,86.6,0.1
Cc1ccnc2ccc(-c3nc4ccccc4o3)cc12,60.5,29.7*,72.7,-4.1
O=C(CSC1=NCCN1)NC1CCCCCC1,88.7,65.7,90.9,·
O=C(CCc1nc2ccccc2c(=O)[nH]1)N1CCN(C/C=C/c2ccccc2)CC1,90.5,84.7,101.3,8.6
Cc1cc(N2CCN(C)CC2)nc2ccc(NC(=O)c3ccc(Br)o3)cc12,4.2*,8.2*,43.4*,·
SMILES,H69AR growth 86K,HUVEC prolif 384,Lung fibro prol,Jurkat viability
COc1ccc2[nH]cc(C(=O)CN3CCN(C(=O)c4ccco4)CC3)c2c1,79.3,29.2*,107.5,-4.8
Cc1cc(C)c(C(=O)CSc2n[nH]c(=O)n2C2CC2)cc1C,96.5,105.9,104.8,7.8
CC(C)c1cc(C(=O)Nc2cc(Cl)ccc2O)no1,72.5,111.7,99.3,54.5*
O=c1[nH]c(SCc2ccccc2Cl)nc2c1cnn2-c1ccccc1,79.4,63.7,85.2,-6.5
CCC(c1nnnn1CCc1ccccc1)N(Cc1ccco1)Cc1cc2c(C)ccc(C)c2[nH]c1=O (configuration not stated),24.3*,78.4,86.6,-11.2
CCOC(=O)c1c(NC(=O)Cn2c(C)nc3ccccc32)sc2c1CCC2,35.9*,82.7,68.8,3.2
Cc1cc(C)c2nc(SC(C)C#N)cc(C)c2c1 (configuration not stated),30.6*,93.0,96.4,·
C=CCc1ccc(OCC(O)CN2CCCCC2)c(OC)c1 (configuration not stated),82.6,90.6,101.3,-1.4
Cc1ccc(Cn2nc(C)c(NC(=O)c3cc(-c4ccc5c(c4)OCO5)on3)c2C)cc1,7.4*,34.3,92.9,-7.5
CCCCC(=O)Nc1ccc(NC(=O)C2CC2)nc1,73.2,105.5,100.0,7.5
